We go through nine molecules from ChEMBL document CHEMBL4428073, “Design, Synthesis, and Bioactivation of O-Glycosylated Prodrugs of the Natural Nitric Oxide Precursor N(ω)-Hydroxy-l-arginine” (J Med Chem, 2016).

A word on the half-life: it is the time needed for the level to fall by half in the phase considered. A high value points to slow loss.

The target in series [1] is T1, Nitric oxide synthase, inducible (Mus musculus, UniProt P29477).
T1 sequence (P29477 whole entry): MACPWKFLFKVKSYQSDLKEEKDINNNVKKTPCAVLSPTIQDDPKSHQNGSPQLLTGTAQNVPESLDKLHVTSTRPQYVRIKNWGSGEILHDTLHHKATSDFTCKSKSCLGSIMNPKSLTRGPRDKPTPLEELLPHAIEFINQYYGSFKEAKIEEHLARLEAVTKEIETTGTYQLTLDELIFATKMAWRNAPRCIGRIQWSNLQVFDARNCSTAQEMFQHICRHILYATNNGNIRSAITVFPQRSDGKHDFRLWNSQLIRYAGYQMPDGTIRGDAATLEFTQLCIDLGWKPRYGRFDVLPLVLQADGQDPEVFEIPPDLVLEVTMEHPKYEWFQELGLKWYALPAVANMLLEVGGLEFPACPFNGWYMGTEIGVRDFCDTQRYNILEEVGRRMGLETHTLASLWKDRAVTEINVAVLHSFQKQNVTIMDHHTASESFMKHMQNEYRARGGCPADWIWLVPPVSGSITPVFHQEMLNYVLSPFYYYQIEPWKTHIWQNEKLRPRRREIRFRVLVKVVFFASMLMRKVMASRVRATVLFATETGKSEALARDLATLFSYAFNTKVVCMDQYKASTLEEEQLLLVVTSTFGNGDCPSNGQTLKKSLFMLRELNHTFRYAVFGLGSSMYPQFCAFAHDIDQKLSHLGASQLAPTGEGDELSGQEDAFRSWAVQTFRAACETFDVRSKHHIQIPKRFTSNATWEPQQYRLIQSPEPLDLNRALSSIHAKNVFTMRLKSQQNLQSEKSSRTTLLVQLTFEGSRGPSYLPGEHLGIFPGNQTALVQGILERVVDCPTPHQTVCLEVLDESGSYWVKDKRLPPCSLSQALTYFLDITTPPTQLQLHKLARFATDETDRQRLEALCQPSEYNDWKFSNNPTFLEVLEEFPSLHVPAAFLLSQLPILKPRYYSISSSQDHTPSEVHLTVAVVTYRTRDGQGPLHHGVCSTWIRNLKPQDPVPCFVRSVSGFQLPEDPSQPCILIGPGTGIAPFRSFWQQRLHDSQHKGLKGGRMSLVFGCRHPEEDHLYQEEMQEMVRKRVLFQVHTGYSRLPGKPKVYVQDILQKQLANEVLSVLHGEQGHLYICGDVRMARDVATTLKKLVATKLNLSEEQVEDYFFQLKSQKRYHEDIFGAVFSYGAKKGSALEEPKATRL
Nature of the series: Prodrug activation in LPS-stimulated mouse […] cells assessed as iNOS-mediated Nomega-hydroxy-L-arginine formation by measuring increase in NO release at 1 mM incubated for 2.5 hrs by Hoechst 33342/DAF-FM-DA staining based fluorescence microscopic analysis. Conditions: 1000 µM. The procedure, abridged:
(§1)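 Washed into arginine/lysine-free DMEM with 2% FBS. Compound 1 mM final from DPBS++ stock, 150 min (L-NAME co-incubated where stated). Then 5 µM DAF-FM-DA plus 10 µM Hoechst 15 min. Six images per well, triplicate wells. Cell-normalized intensity minus DPBS++ control, scaled to reference substrate = 100%. Mean ± SEM.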

Series [2] addresses T1, Nitric oxide synthase, inducible. Nature of the series: Prodrug activation in LPS-stimulated mouse […] cells assessed as iNOS-mediated Nomega-hydroxy-L-arginine formation by measuring increase in NO release at 1 mM incubated for 2.5 hrs in presence of NOS inhibitor L-NAME by Hoechst 33342/DAF-FM-DA staining based fluorescence microscopic analysis. Particulars: 1000 µM. A digest of the protocol:
as §1

The target in a further series is T2, Liver carboxylesterase (Sus scrofa, UniProt Q29550).
T2 sequence (Q29550 whole entry): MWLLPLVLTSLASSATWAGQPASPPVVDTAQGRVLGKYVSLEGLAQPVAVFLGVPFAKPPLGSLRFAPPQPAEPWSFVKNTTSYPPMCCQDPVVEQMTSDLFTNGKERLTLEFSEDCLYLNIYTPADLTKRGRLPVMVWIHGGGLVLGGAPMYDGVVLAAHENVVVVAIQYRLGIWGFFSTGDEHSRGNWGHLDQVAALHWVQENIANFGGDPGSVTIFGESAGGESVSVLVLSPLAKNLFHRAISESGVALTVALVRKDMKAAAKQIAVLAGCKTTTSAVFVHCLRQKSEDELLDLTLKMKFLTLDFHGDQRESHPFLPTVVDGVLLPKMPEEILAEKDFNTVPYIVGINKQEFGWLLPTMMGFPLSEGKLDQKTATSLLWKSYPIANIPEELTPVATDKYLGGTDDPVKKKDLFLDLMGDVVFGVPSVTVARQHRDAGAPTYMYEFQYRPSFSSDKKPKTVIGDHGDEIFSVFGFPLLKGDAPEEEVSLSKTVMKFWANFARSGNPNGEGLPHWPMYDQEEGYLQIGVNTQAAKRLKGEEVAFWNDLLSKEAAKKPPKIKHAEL
Nature of the series: Prodrug activation assessed as porcine liver carboxylesterase-mediated Sodium Nomega-(beta-D-Galactopyranos-1-yloxy)-L-arginine formation at 500 uM measured up to 150 mins by HPLC analysis. Conditions: pig, 2.5 h. A digest of the protocol:
(§2)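 Porcine liver carboxylesterase (133 U/mL) plus β-galactosidase (33 U/mL) pre-incubated 3 min at 37 °C in 50 mM triethanolamine pH 7.0. Started with prodrug at 500 µM. Samples at 0–150 min quenched with cold MeOH, centrifuged and analysed by o-phthalaldehyde/fluorescence HPLC. No-enzyme controls included.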

The nature of series [3]: Prodrug activation assessed as porcine liver carboxylesterase/recombinant Escherichia coli beta-galactosidase-mediated Nomega-hydroxy-L-arginine formation by measuring NO release at 500 uM preincubated for 150 mins followed by recombinant mouse iNOS and NADPH addition incubated for 30 mins followed by LDH and sodium pyruvate addition measured after 15 mins by Griess assay. Particulars: 0.5 h. Background: Nitrite, measured by Griess reagent, commonly stands in for NO production.

A short description of series [4]: Half life in 10 mM potassium phosphate buffer at 250 uM at pH 7.4 at 37 degC by HPLC analysis. The class given is physicochemical. The procedure, abridged: (§3)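 Half-life from incubations at 250 µM in 10 mM potassium phosphate buffer, 37 °C, pH 7.4 or 9.0. Sampling at 3, 6 and 24 h. HPLC of o-phthalaldehyde derivatives with fluorescence detection (ex 338 nm, em 425 nm).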

A short description of series [5]: Half life in 10 mM potassium phosphate buffer at 250 uM at pH 9 at 37 degC by HPLC analysis. Format: physicochemical. The procedure, abridged:
as §3

Series [6] in a line: Prodrug activation assessed as porcine liver carboxylesterase/beta-galactosidase-mediated Nomega-hydroxy-L-arginine formation at 500 uM measured up to 150 mins by HPLC analysis. Details: species or system Sus scrofa. Conditions: pig, 2.5 h. A digest of the protocol: as §2
Series [7] is described as follows: Chemical stability in 10 mM potassium phosphate buffer at 250 uM at pH 2 incubated up to 24 hrs at 37 degC by HPLC analysis. Format: physicochemical. Conditions: pH 2, 24 h. A digest of the protocol: (§4)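 Compound at 250 µM in 10 mM potassium phosphate buffer at pH 2.0, 7.4 or 9.0, 37 °C. Samples taken at 3, 6 and 24 h, diluted 1:1 with 100 mM potassium phosphate pH 7.4. Analysed by HPLC after o-phthalaldehyde derivatization: RP18 column at 37 °C, fluorescence detection (ex 338 nm, em 425 nm).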

Series [8] is described as follows: Chemical stability in 10 mM potassium phosphate buffer at 250 uM at pH 9 incubated up to 24 hrs at 37 degC by HPLC analysis. The class given is physicochemical. Conditions: pH 9, 24 h. The procedure, abridged: as §4
The next series concerns the target Beta-galactosidase (Escherichia coli, UniProt Q8VNN2). Description: Prodrug activation assessed as recombinant Escherichia coli beta-galactosidase-mediated Nomega-hydroxy-L-arginine formation at 500 uM measured up to 150 mins by HPLC analysis. Conditions: 2.5 h. The procedure, abridged:
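Recombinant E. coli β-galactosidase (25 U/mL) pre-incubated 3 min at 37 °C in 50 mM triethanolamine pH 7.0, then prodrug added at 500 µM. Samples at 0, 15, 45, 90 and 150 min stopped with ice-cold MeOH, centrifuged and analysed by o-phthalaldehyde/fluorescence HPLC. No-enzyme controls included.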

The nature of series [9]: Chemical stability in 10 mM potassium phosphate buffer at 250 uM at pH 7.4 incubated up to 24 hrs at 37 degC by HPLC analysis. Format: physicochemical. Conditions: pH 7.4, 24 h. The procedure, abridged: as §4
Series [10] is described as follows: Prodrug activation assessed as almond beta-glucosidase-mediated Nomega-hydroxy-L-arginine formation at 500 uM measured up to 150 mins by HPLC analysis. Particulars: prunus dulcis, 2.5 h. A digest of the protocol: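 β-Glucosidase (recombinant, almond; 33 U/mL) pre-incubated 3 min at 37 °C in 50 mM triethanolamine pH 7.0. Reaction started with prodrug (500 µM). Aliquots at 0, 15, 45, 90 and 150 min quenched with equal volume ice-cold MeOH, then centrifuged. Supernatant analysed by o-phthalaldehyde/fluorescence HPLC. No-enzyme controls run alongside. Mean ± SD, n = 2-3.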

In series [11] the test system is J774.A1. Description: Toxicity in mouse […] cells assessed as reduction in cell proliferation up to 1 mM after 2.5 hrs by Hoechst 33342/DAF-FM-DA staining based fluorescence microscopic analysis. Conditions: j774.a1, 2.5 h. The procedure, abridged: (§5)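 Stained with Hoechst 33342 and DAF-FM-DA, then imaged by automated fluorescence microscopy (about 1000 cells per well). Cell shape, blebbing, apoptosis and cell numbers judged against DPBS++ vehicle controls.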

For series [12], the system named is J774.A1. Description: Toxicity in mouse […] cells assessed as appearance of cell blebbing up to 1 mM after 2.5 hrs by Hoechst 33342/DAPI/GFP staining based fluorescence microscopic analysis. Conditions: j774.a1, 2.5 h. The procedure, abridged: as §5
For series [13], the target named is T3, Nitric oxide synthase, inducible (Mus musculus) (UniProt P29477).
T3 sequence (whole entry): T1 sequence (P29477 whole entry)
Description: Substrate activity at recombinant mouse iNOS assessed as increase in NO release incubated for 30 mins in presence of NADPH followed by LDH and sodium pyruvate addition measured after 15 mins by Griess assay.

Series [14] relates to J774.A1. Nature of the series: Toxicity in mouse […] cells assessed as induction of apoptosis up to 1 mM after 2.5 hrs by Hoechst 33342/DAPI/GFP staining based fluorescence microscopic analysis. Particulars: j774.a1, 2.5 h. Format: cell-based. A digest of the protocol: as §5
In series [15] the test system is J774.A1. Description: Toxicity in mouse […] cells assessed as changes in cell shape up to 1 mM after 2.5 hrs by Hoechst 33342/DAPI/GFP staining based fluorescence microscopic analysis. Conditions: j774.a1, 2.5 h. A digest of the protocol:
as §5

Series [16] addresses T3, Nitric oxide synthase, inducible (Mus musculus). Description: Substrate activity at iNOS in LPS-stimulated mouse J744A.1 cells assessed as increase in NO release at 1 mM incubated for 2.5 hrs by Hoechst 33342/DAF-FM-DA staining based fluorescence microscopic analysis. The procedure, abridged:
as §1

Activity calls are given as the source filed them. Some results are limits rather than exact numbers.

Beta-galactosidase, sequence (Q8VNN2 whole entry): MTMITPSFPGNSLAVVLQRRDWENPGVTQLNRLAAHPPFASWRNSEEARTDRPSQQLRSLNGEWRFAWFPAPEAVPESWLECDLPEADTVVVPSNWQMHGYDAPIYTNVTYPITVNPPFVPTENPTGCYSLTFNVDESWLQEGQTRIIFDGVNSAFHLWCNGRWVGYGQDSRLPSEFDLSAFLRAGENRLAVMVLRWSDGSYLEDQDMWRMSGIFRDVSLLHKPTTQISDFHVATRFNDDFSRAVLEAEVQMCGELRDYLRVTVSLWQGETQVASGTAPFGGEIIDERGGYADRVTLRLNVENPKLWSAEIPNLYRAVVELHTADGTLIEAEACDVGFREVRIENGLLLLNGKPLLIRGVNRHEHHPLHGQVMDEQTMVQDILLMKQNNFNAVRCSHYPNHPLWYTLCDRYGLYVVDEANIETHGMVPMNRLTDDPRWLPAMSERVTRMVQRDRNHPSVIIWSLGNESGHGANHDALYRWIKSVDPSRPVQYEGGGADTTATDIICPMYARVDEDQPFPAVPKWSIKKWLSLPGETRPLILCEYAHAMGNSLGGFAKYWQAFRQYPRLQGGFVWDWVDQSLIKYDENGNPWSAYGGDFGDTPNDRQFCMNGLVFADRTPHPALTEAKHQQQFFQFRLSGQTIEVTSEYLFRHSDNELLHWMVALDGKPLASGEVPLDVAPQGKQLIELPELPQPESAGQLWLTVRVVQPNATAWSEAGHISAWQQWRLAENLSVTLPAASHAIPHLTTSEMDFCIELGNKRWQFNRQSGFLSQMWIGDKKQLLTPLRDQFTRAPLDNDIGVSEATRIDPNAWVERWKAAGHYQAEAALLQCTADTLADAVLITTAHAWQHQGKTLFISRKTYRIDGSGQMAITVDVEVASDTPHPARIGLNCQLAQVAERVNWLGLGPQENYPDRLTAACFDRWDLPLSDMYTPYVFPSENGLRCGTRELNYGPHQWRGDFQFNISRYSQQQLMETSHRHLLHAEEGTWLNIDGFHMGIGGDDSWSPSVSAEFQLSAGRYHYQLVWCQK

`CCOC(=O)[C@@H](N)CCCN/C(N)=N/O[C@@H]1O[C@H](CO)[C@@H](O)[C@H](O)[C@H]1O.Cl.Cl`: the Drug metabolism result in series [1] is listed as “Metabolite_Detected”; in series [2], “Metabolite_Notdetected”.

`CCOC(=O)[C@@H](N)CCCN/C(N)=N/O[C@@H]1O[C@H](COC(C)=O)[C@@H](OC(C)=O)[C@H](OC(C)=O)[C@H]1OC(C)=O.Cl.Cl`: the Drug metabolism result in series [1] is “Metabolite_Detected”; in series [2], “Metabolite_Notdetected”.

Regarding `CCOC(=O)[C@@H](N)CCCN/C(N)=N/O[C@@H]1O[C@H](CO)[C@H](O)[C@H](O)[C@H]1O.Cl.Cl`, the Drug metabolism entry on Liver carboxylesterase is “Metabolite_Detected”; in [1] it was “Metabolite_Notdetected”; in series [3], “Metabolite_Detected”; in series [6], “Metabolite_Detected”. Also, the half-life at 250 µM in series [4] and in [5] was 600 to 720 min throughout.

As for `N/C(=N\O[C@@H]1O[C@H](CO)[C@H](O)[C@H](O)[C@H]1O)NCCC[C@H](N)C(=O)[O-].[Na+]`, the Stability entry in [7], in series [8] and in series [9] was “Stable” in each case. The Drug metabolism entry on Beta-galactosidase is “Metabolite_Detected”; in series [1], “Metabolite_Notdetected”; in series [10] it was “Metabolite_Detected”; in series [3], “Metabolite_Detected”.

With `N=C(NO)NCCC[C@H](N)C(=O)O`, the Activity result in the series with J774.A1 [11], in the series with J774.A1 [12], in the series with J774.A1 [14] and with J774.A1 [15] was “Non-Toxic” throughout. Further, the outcome in [13] and in [16] was Active.

Consider `CC(=O)OC[C@H]1O[C@@H](O/N=C(\N)NCCC[C@H](N)C(=O)O)[C@H](OC(C)=O)[C@@H](OC(C)=O)[C@H]1OC(C)=O.Cl.Cl`, for which the Drug metabolism entry (at Beta-galactosidase; in series [1]) was “Metabolite_Notdetected” each time. The half-life at 250 µM in series [4] and in series [5] was above 1440 min throughout.

In the case of `CCOC(=O)[C@@H](N)CCCN/C(N)=N/O[C@@H]1O[C@H](COC(C)=O)[C@H](OC(C)=O)[C@H](OC(C)=O)[C@H]1OC(C)=O.Cl.Cl`, the Drug metabolism entry in series [2] was “Metabolite_Notdetected”.

With `CC(=O)OC[C@H]1O[C@@H](O/N=C(\N)NCCC[C@H](N)C(=O)O)[C@H](OC(C)=O)[C@@H](OC(C)=O)[C@@H]1OC(C)=O.Cl.Cl`, the figures for the Drug metabolism entry in [1], in series [2] and in series [10] were “Metabolite_Detected”, “Metabolite_Notdetected” and “Metabolite_Detected”, respectively.

For the molecule `N/C(=N\O[C@@H]1O[C@H](CO)[C@@H](O)[C@H](O)[C@H]1O)NCCC[C@H](N)C(=O)[O-].[Na+]`, the Drug metabolism entry is “Metabolite_Detected” in series [1], “Metabolite_Notdetected” in [2] and “Metabolite_Detected” in [10].
